Assay results from ChEMBL document CHEMBL1799960, “Diadenosine 5',5''-(boranated)polyphosphonate analogues as selective nucleotide pyrophosphatase/phosphodiesterase inhibitors” (J Med Chem, 2010).
Active and inactive are the calls of the source. No cut-off for these calls is given here.

Tests used:
[1] = molecular target: T1, Ectonucleoside triphosphate diphosphohydrolase 1 (Homo sapiens) (UniProt P49961); experiment: Activity of human NTPDase1 expressed in COS7 cells assessed as amount of inorganic phosphate released using ATP as the substrate at 100 uM after 15 mins by malachite green reagent method; type: cell-based; conditions: COS-7
T1 sequence (whole entry): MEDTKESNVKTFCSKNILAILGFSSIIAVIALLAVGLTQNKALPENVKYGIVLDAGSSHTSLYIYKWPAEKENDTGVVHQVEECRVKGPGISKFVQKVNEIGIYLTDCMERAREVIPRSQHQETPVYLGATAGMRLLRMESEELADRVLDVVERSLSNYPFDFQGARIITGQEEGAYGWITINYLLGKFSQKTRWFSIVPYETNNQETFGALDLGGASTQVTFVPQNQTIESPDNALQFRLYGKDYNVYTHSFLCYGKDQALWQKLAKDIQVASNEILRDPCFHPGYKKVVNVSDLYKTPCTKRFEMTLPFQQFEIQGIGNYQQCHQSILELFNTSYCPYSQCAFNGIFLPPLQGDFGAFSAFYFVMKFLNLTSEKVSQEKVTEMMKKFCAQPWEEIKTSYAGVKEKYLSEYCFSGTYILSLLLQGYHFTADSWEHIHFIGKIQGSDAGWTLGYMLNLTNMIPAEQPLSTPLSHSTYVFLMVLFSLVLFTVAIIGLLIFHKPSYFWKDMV
How it was run: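 Crude membrane-enriched protein extract of transiently transfected COS-7 cells, preincubated 3 min at 37 °C in Tris-Ringer buffer pH 7.3. Reaction started with 100 μM ATP, or with the analogue alone at 100 μM to test it as substrate. Stopped after 15 min with malachite green reagent; released Pi read at 630 nm. Mean ± SD, n = 3.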

[2] = molecular target: T2, Ectonucleotide pyrophosphatase/phosphodiesterase family member 3 (Homo sapiens) (UniProt O14638); experiment: Activity of human NPP3 expressed in COS7 cells assessed as production of p-nitrophenol using Ap5A as the substrate at 100 uM after 30 mins by malachite green reagent method; type: cell-based; conditions: COS-7
T2 sequence (whole entry): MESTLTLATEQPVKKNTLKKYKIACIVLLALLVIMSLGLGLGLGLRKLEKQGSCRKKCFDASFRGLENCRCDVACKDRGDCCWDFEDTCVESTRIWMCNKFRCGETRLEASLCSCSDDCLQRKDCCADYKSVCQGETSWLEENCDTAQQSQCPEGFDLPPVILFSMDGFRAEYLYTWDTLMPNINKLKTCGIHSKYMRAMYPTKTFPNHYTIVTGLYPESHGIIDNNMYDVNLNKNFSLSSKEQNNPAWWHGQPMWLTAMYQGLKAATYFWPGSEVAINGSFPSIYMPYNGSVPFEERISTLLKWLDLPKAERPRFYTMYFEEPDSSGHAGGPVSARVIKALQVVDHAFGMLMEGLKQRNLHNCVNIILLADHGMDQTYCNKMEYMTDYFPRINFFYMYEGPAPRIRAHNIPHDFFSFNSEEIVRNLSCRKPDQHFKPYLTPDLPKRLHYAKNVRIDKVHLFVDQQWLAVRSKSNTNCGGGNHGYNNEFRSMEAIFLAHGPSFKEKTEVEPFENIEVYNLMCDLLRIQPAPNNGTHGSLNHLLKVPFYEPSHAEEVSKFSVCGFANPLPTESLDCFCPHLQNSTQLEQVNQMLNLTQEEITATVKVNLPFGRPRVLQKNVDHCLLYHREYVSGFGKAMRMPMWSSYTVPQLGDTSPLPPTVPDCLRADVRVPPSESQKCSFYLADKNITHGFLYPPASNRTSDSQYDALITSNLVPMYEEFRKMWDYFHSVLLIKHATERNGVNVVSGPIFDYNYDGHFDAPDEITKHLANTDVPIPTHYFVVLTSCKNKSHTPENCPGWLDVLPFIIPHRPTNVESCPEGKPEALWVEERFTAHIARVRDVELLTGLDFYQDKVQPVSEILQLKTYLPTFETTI

[3] = molecular target: T3, Ectonucleoside triphosphate diphosphohydrolase 2 (Homo sapiens) (UniProt Q9Y5L3); experiment: Inhibition of human NTPDase2 expressed in COS7 cells assessed as amount of inorganic phosphate released using ATP as the substrate at 100 uM after 15 mins by malachite green reagent method; type: cell-based; conditions: COS-7
T3 sequence (whole entry): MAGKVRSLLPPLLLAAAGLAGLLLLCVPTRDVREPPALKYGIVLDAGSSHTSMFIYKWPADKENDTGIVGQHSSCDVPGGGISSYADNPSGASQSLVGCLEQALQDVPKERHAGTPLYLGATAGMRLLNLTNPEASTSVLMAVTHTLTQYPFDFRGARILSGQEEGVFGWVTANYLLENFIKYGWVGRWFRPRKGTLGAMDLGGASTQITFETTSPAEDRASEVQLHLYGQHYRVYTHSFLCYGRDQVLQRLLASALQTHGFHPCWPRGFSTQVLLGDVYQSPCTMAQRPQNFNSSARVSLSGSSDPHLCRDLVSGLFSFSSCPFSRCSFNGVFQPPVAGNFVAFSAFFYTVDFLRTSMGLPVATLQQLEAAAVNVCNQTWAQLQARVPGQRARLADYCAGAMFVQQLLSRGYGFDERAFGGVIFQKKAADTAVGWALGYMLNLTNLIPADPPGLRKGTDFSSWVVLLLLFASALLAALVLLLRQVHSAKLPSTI
How it was run: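 Protein extracts of transfected COS-7 cells (ecto-5'-nucleotidase: 100 μM AMP substrate; NTPDases: 100 μM ATP) were preincubated 3 min at 37 °C in Tris-Ringer pH 7.3 with inhibitor at 100 μM final. After 15 min, malachite green stop; Pi read at 630 nm. Activity given as % of substrate-only control. Mean ± SD of three experiments in triplicate.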

Autotaxin (Homo sapiens) = Autotaxin (Homo sapiens) (UniProt Q13822); experiment: Inhibition of human secreted NPP2 expressed in COS7 cells assessed as production of p-nitrophenol using pnp-TMP as the substrate at 100 uM after 15 mins by malachite green reagent method; type: cell-based; conditions: COS-7
How it was run: (§1)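 Human NPP1, NPP2 (membrane lysate or conditioned medium for the secreted form) or NPP3 from transfected COS-7 cells, preincubated 3 min at 37 °C in 50 mM Tris pH 8.5 buffer with CaCl2, NaCl and KCl. Substrate and inhibitor both at 100 μM final. pnp-TMP: p-nitrophenol read at 405 nm at 15 min. ATP or Ap5A: stopped at 30 min with perchloric acid, then HPLC. Results as % residual activity versus control; three to six experiments in triplicate.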

[4] = molecular target: T2, Ectonucleotide pyrophosphatase/phosphodiesterase family member 3 (Homo sapiens); experiment: Inhibition of human NPP3 expressed in COS7 cells assessed as production of p-nitrophenol using pnp-TMP as the substrate at 100 uM after 15 mins by malachite green reagent method; type: cell-based; conditions: COS-7; how it was run: as §1
[5] = molecular target: T2, Ectonucleotide pyrophosphatase/phosphodiesterase family member 3 (Homo sapiens); experiment: Inhibition of human NPP3 expressed in COS7 cells assessed as amount of inorganic phosphate released using ATP as the substrate at 100 uM after 15 mins by malachite green reagent method; type: cell-based; conditions: COS-7
[6] = molecular target: P2Y purinoceptor 2 (Homo sapiens) (UniProt P41231); experiment: Agonist activity at GFP tagged-human P2Y2 receptor expressed in human 1321N1 cells assessed as elevation in calcium level at 25 uM after 30 mins by fluorescence spectrophotometric analysis; type: functional, cell-based
Sequence of P2Y purinoceptor 2 (Homo sapiens) (P41231 whole entry): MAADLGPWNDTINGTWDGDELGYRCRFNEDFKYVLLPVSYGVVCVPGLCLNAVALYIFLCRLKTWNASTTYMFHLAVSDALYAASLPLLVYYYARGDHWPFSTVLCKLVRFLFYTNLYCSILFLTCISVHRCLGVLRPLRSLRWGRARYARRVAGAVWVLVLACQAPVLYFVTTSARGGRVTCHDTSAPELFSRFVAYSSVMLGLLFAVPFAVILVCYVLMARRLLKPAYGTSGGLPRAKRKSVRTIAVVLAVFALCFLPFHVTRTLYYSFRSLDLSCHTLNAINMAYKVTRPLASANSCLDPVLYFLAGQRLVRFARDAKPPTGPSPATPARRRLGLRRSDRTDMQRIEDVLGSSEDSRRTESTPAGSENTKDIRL

Row | Activity [1] [%] | Activity [2] [%] | inhibition [3] [%] | inhibition (Autotaxin (Homo sapiens)) [%] | inhibition [4] [%] | inhibition [5] [%] | Activity [6] | Structure (SMILES)
1 | 1.1 | 5.5 | 10 | 60 | 30 | 90 | inactive | Nc1ncnc2c1ncn2[C@H]1C[C@H](O)[C@@H](COP(=O)(O)CP(=O)(O)OP(=O)(O)CP(=O)(O)OC[C@H]2O[C@@H](n3cnc4c(N)ncnc43)C[C@@H]2O)O1
2 | 0.5 | 12 | 10 | 60 | 30 | 90 | inactive | BP(=O)(OP(=O)(O)CP(=O)(O)OC[C@H]1O[C@@H](n2cnc3c(N)ncnc32)[C@H](O)[C@@H]1O)OP(=O)(O)CP(=O)(O)OC[C@H]1O[C@@H](n2cnc3c(N)ncnc32)[C@H](O)[C@@H]1O
3 | 1.5 | 11 | 10 | 60 | 30 | 65 | inactive | Nc1ncnc2c1ncn2[C@@H]1O[C@H](COP(=O)(O)CP(=O)(O)OP(=O)(O)CP(=O)(O)OC[C@H]2O[C@@H](n3cnc4c(N)ncnc43)[C@H](O)[C@@H]2O)[C@@H](O)[C@H]1O
4 | – | 5.5 | 10 | 60 | 30 | 65 | inactive | BP(=O)(OP(=O)(O)CP(=O)(O)OC[C@H]1O[C@@H](n2cnc3c(N)ncnc32)C[C@@H]1O)OP(=O)(O)CP(=O)(O)OC[C@H]1O[C@@H](n2cnc3c(N)ncnc32)C[C@@H]1O
